Reference: ChEMBL document CHEMBL4725285, “Amides as bioisosteres of triazole-based geranylgeranyl diphosphate synthase inhibitors” (Bioorg Med Chem, 2020)
pIC50: −log10 of the molar value. The source made the active and inactive calls. The calls are words filed in the database; no cut-off is given here.

Columns and labels:
Rattus norvegicus [1] = species: Rattus norvegicus; test: Inhibition of recombinant rat FTase expressed in Escherichia coli using dansyl-GCVLS peptide and farnesyl pyrophosphate as substrate at 100 uM after 1 hr by fluorescence microplate reader analysis relative to control
Procedure, shortened: (§1)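 Recombinant FTase and GGTase I assayed with dansyl-GCVLS and dansyl-GCVLL peptides by a modified Temple et al. method. Fluorescence change followed over time on a microplate reader. Duplicates at multiple concentrations, up to 100 μM, in three independent experiments. IC50 taken from concentration-response curves.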

[2] = target: T1, Geranylgeranyl pyrophosphate synthase (Homo sapiens) (UniProt O95749); test: Inhibition of GGDPS in human RPMI-8226 cells assessed as lowest effective concentration required to show unmodified Rap1a band after 48 hrs by immunoblot analysis; format: cell-based
T1 sequence (whole entry): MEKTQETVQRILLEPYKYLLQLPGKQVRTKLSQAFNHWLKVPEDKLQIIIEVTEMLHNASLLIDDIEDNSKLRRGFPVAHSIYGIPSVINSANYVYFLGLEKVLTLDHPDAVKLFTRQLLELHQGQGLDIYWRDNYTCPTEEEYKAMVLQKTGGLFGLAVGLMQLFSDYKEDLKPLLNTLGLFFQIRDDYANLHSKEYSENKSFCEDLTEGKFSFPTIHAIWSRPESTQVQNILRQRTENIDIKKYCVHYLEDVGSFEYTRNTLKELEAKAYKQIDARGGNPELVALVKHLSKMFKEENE
Procedure, shortened: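 RPMI-8226 myeloma cells exposed to drugs for 48 hrs, with lovastatin as positive control. Lysate protein quantified by BCA. Equal amounts run on SDS-PAGE, blotted to PVDF, and probed for H-Ras, Rap1a (antibody recognises only unmodified protein) and β-tubulin as loading control. Detection by HRP secondary antibodies and ECL.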

Rattus norvegicus [3] = species: Rattus norvegicus; test: Inhibition of recombinant rat GGtase-1 expressed in Escherichia coli using dansyl-GCVLS and geranylgeranyl pyrophosphate as substrate at 100 uM after 2 hrs by fluorescence microplate reader analysis relative to control; procedure, shortened: as §1
[4] = target: T2, Geranylgeranyl pyrophosphate synthase (Homo sapiens, UniProt O95749); test: Inhibition of recombinant GGDPS (unknown origin) using [14C] IPP and FPP as substrate preincubated for 10 mins followed by substrate addition and measured after 30 min by liquid scintillation counting method
T2 sequence (O95749 whole entry): T1 sequence (whole entry)
Procedure, shortened: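 Recombinant GGDPS used, run by a previously described method. Each compound tested in duplicate at multiple concentrations across three independent experiments. IC50 derived from concentration-response curves.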

Homo sapiens = species: Homo sapiens; test: Selectivity ratio of IC50 for FDPS (unknown origin) to IC50 for GGDPS (unknown origin)
[5] = target: T3, Farnesyl pyrophosphate synthase (Homo sapiens, UniProt P14324); test: Inhibition of recombinant FDPS (unknown origin) using [14C] IPP and GPP as substrate preincubated for 10 mins followed by substrate addition and measured after 30 min by liquid scintillation counting method
T3 sequence (P14324 whole entry): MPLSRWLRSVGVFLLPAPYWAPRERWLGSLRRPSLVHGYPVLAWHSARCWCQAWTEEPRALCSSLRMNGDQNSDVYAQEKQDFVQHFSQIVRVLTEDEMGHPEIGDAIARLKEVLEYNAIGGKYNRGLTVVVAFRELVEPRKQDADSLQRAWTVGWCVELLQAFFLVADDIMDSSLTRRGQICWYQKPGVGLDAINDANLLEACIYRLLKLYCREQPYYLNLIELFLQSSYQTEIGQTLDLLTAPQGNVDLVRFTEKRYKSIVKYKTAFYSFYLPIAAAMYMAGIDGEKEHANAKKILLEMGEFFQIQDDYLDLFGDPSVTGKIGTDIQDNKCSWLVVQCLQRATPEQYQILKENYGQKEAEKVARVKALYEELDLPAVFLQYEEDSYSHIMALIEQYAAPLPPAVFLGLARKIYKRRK

[6] = target: T1, Geranylgeranyl pyrophosphate synthase (Homo sapiens); test: Inhibition of GGDPS in human RPMI-8226 cells assessed as lowest effective concentration required for increase in intracellular lambda chain level after 48 hrs by ELISA; format: cell-based
Rattus norvegicus [7] = species: Rattus norvegicus; test: Inhibition of recombinant rat GGtase-1 expressed in Escherichia coli using dansyl-GCVLS and geranylgeranyl pyrophosphate as substrate after 2 hrs by fluorescence microplate reader analysis; procedure, shortened: as §1

Structure (SMILES)	inhibition (Rattus norvegicus [1])	LED [2] [µM]	inhibition (Rattus norvegicus [3])	pIC50 [4]	Ratio IC50 (Homo sapiens)	pIC50 [5]	LED [6] [µM]	inhibition (Rattus norvegicus [7])
CC(C)=CCC/C(C)=C/CCC(=O)NCCC(P(=O)(O)O)P(=O)(O)O	inactive	1	inactive	6.10	17.9	4.84	1	–
CC(C)=CCC/C(C)=C\CCC(=O)NCCC(P(=O)(O)O)P(=O)(O)O	inactive	0.5	inactive	5.96	28.8	4.50	0.5	–
CC(C)=CCCC(=O)NCCC(P(=O)(O)O)P(=O)(O)O	–	50	–	4.84	3.1	4.35	50	–
CC(C)=CCC/C(C)=C\C(=O)NCCC(P(=O)(O)O)P(=O)(O)O	< 30%	50	–	–	–	–	50	–
CC(C)=CCC/C(C)=C\CCn1cc(CC(P(=O)(O)O)P(=O)(O)O)nn1	–	0.03	–	–	445	4.48	0.03	–
CC(C)=CCC/C(C)=C\CC(=O)NCCC(P(=O)(O)O)P(=O)(O)O	inactive	5	inactive	5.43	2.1	5.11	5	–
CC(C)=CCC[C@@H](C)CC(=O)NCCC(P(=O)(O)O)P(=O)(O)O	inactive	5	inactive	5.47	14.3	4.31	5	–
CC(C)=CCC/C(C)=C/C(=O)NCCC(P(=O)(O)O)P(=O)(O)O (mixture of isomers)	–	10	–	–	–	–	10	–
CC(C)=CCC/C(C)=C/C(=O)NCCC(P(=O)(O)O)P(=O)(O)O	–	5	–	–	–	–	5	inactive
CC(C)=CCC[C@H](C)CC(=O)NCCC(P(=O)(O)O)P(=O)(O)O	inactive	50	inactive	5.27	5.1	4.56	50	–
